Assay results as given in the RNAGym collection of RNA variant scans (doi:10.1126/science.aae0568).
This sample holds only a part of the variants without activity.

B1: tRNA (parent)
chain: GUUCCGUUGGCGUAAUGGUAACGCGUCUCCCUCCUAAGGAGAAGACUGCGGGUUCGAGUCCCGUACGGAACG

Variants of: B1
Assay: yeast fitness relative to wild type (ratio to wild type); higher = fitter; tRNA-Arg(CCU), competitive growth, 37 C, YPD
How it was run: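 A pool of Saccharomyces cerevisiae strains, each with a tRNA-Arg(CCU) gene variant at the native genomic locus, was competed in YPD at 37°C for 24 hours across six parallel replicates. The variants had been chemically synthesised at a 3% per-site mutation rate over 69 sites, and gene amplicons before and after competition were read by 100-nucleotide paired-end sequencing. Darwinian fitness relative to wild type rested on changes in genotype frequencies. Genotypes required ≥ 100 starting reads, and estimates < 0.5 were set to 0.5.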

Compared with G6A G12C U16C C31U G52C, G6A U13G A40U is lower in yeast fitness: 0.555 for the first, 0.502 for the second.

Compared with G6A U13A A14G A42U, G6A G9C G44C G67A is higher in yeast fitness: ≤ 0.5 for the first, 0.649 for the second.

G6A U13G A36U C46G C62A and G6A U16A A43C G67C cannot be ordered by yeast fitness: ≤ 0.5 for the first, ≤ 0.5 for the second.

First: G6A G44A A45G G51C C66U A69C
Second: G6A G12C U16A
The yeast fitness of the first is lower: ≤ 0.5 for the first, 0.799 for the second.

Going from G6A G17C to G6A G17A, the yeast fitness falls from 0.744 to 0.633.

G6A G50A G56U G58A and G6A G23A U47A G58C cannot be ordered by yeast fitness: ≤ 0.5 for the first, ≤ 0.5 for the second.

Going from G6A G39A to G6A G10A G17A, the yeast fitness falls from 0.916 to 0.55.

G6A G23C C61U and G6A G9C C29U C55G cannot be ordered by yeast fitness: ≤ 0.5 for the first, ≤ 0.5 for the second.

First: G6A G23A
Second: G6A G23C
The yeast fitness of the first is higher: 0.877 for the first, 0.643 for the second.

Compared with G6A U7C G41A A42C G50C A70G, G6A G12C U16A A21C is lower in yeast fitness: 0.593 for the first, ≤ 0.5 for the second.

G6A U7G C22G G50A and G6A G25C C33U G48A G63A cannot be ordered by yeast fitness: ≤ 0.5 for the first, ≤ 0.5 for the second.

G6A G39C A45G and G6A U8A G52A G56C cannot be ordered by yeast fitness: ≤ 0.5 for the first, ≤ 0.5 for the second.

Going from G6A G9C C11G C34U G68A to G6A G44A C46A G52A, the yeast fitness rises from 0.574 to 0.629.

First: G6A G12C U16C A21U C66U
Second: G6A G12A C33G U54A U59A G67A
The yeast fitness of the first is higher: 0.571 for the first, ≤ 0.5 for the second.

Compared with G6A G44A C46A, G6A G12C U16C A21U is higher in yeast fitness: ≤ 0.5 for the first, 0.532 for the second.

Going from G6A G25C A65U to G6A G18A C30U C55G, the yeast fitness falls from 0.663 to ≤ 0.5.

G6A G10C C34U C46U and G6A U8A G23C cannot be ordered by yeast fitness: ≤ 0.5 for the first, ≤ 0.5 for the second.

G6A G12A U54C C60G and G6A G10C C24U C34U A36U C46A cannot be ordered by yeast fitness: ≤ 0.5 for the first, ≤ 0.5 for the second.

Compared with G6A G48A A65C, G6A G52C C66U is higher in yeast fitness: 0.541 for the first, 0.584 for the second.

G6A U13C C27G A37U C60A and G6A G17C U35A G39A C55G C60U G67C cannot be ordered by yeast fitness: ≤ 0.5 for the first, ≤ 0.5 for the second.

G6A G50A A65U and G6A G23C C30G G39C cannot be ordered by yeast fitness: ≤ 0.5 for the first, ≤ 0.5 for the second.

Compared with G6A G18C C49A C61G, G6A U13A A40G A42G A57C C66U is higher in yeast fitness: ≤ 0.5 for the first, 0.525 for the second.

First: G6A G58C
Second: G6A G58A
The yeast fitness of the first is higher: 1.08 for the first, 0.902 for the second.

First: G6A G38A A40C G56A C60U C61G
Second: G6A G10A A45G
The yeast fitness of the first is lower: ≤ 0.5 for the first, 0.647 for the second.

First: G6A G12A A15C C24A
Second: G6A G12C C34U A70U
The yeast fitness of the first is lower: ≤ 0.5 for the first, 0.671 for the second.

G6A U8C G17A G25A C55A and G6A G10A G18A C27G A37G G38A cannot be ordered by yeast fitness: ≤ 0.5 for the first, ≤ 0.5 for the second.

Compared with G6A U8C G18C, G6A U8A C24U A40U is higher in yeast fitness: ≤ 0.5 for the first, 0.684 for the second.

Compared with G6A G17C C31G G50U U53A, G6A G10C C29U is lower in yeast fitness: 0.559 for the first, ≤ 0.5 for the second.

G6A U8C G23A A57C and G6A U13A A14G U32C A42U cannot be ordered by yeast fitness: ≤ 0.5 for the first, ≤ 0.5 for the second.

Going from G6A G10A C22G G25C to G6A G38C C66U, the yeast fitness rises from ≤ 0.5 to 0.532.

G6A G18C A37C C60A U64A and G6A G44A C60G U64C cannot be ordered by yeast fitness: ≤ 0.5 for the first, ≤ 0.5 for the second.

G6A G38C U54A A65C and G6A U8G A36G cannot be ordered by yeast fitness: ≤ 0.5 for the first, ≤ 0.5 for the second.

First: G6A G52A
Second: G6A G41A A42C G50C A70G
The yeast fitness of the first is higher: 0.677 for the first, 0.543 for the second.

G6A G44A C61G and G6A U8C A42C A45U C61G cannot be ordered by yeast fitness: ≤ 0.5 for the first, ≤ 0.5 for the second.

First: G6A G12A U13C U16A U19G G23A G58A G68A
Second: G6A G12C
The yeast fitness of the first is lower: ≤ 0.5 for the first, 0.855 for the second.

Compared with G6A G18U C24A U32A G38A A43G A45U G52A, G6A G56A G67U is lower in yeast fitness: 0.641 for the first, ≤ 0.5 for the second.

Going from G6A G17C A37C to G6A G51A C60G, the yeast fitness falls from 0.634 to ≤ 0.5.

G6A G17C G51A and G6A U13A G58C C60U C66G cannot be ordered by yeast fitness: ≤ 0.5 for the first, ≤ 0.5 for the second.

First: G6A G18C A21C C33A
Second: G6A G25C
The yeast fitness of the first is lower: 0.605 for the first, 0.866 for the second.

First: G6A U7A A20G C46G
Second: G6A G67A
The yeast fitness of the first is lower: 0.538 for the first, 0.872 for the second.

G6A U8C C62U G67A and G6A G17A U19A C31G U53C U54A cannot be ordered by yeast fitness: ≤ 0.5 for the first, ≤ 0.5 for the second.

G6A G18C A21C C33A G52A and G6A G17C G18C A45G cannot be ordered by yeast fitness: ≤ 0.5 for the first, ≤ 0.5 for the second.

First: G6A G39A G52C C55G
Second: G6A G23C C49G U53G A57G
The yeast fitness of the first is lower: ≤ 0.5 for the first, 0.567 for the second.

G6A G25A C34A G58A and G6A G10A C60G cannot be ordered by yeast fitness: ≤ 0.5 for the first, ≤ 0.5 for the second.

First: G6A G39C C55G
Second: G6A G48C C66U
The yeast fitness of the first is lower: ≤ 0.5 for the first, 0.769 for the second.

First: G6A U13A C30G C61U
Second: G6A G10C A20C U28C A36U
The yeast fitness of the first is lower: 0.601 for the first, 0.695 for the second.

First: G6A G25A A40C A57C C61A G67A
Second: G6A U8C A70U
The yeast fitness of the first is lower: ≤ 0.5 for the first, 0.57 for the second.

Going from G6A U8G A42U C61G to G6A U7A G38C, the yeast fitness rises from ≤ 0.5 to 0.603.

Compared with G6A G23A A42G C46U C55G, G6A G44C is higher in yeast fitness: 0.522 for the first, 0.799 for the second.

G6A U13G G48A G50A U54A and G6A G12A A57U cannot be ordered by yeast fitness: ≤ 0.5 for the first, ≤ 0.5 for the second.

G6A G23U C24G U35A G48C and G6A U8A A42U cannot be ordered by yeast fitness: ≤ 0.5 for the first, ≤ 0.5 for the second.

First: G6A G25A U59C
Second: G6A U8C U13G C27U C61G
The yeast fitness of the first is lower: ≤ 0.5 for the first, 0.567 for the second.

G6A U8C C31G C60G and G6A G10C U54C cannot be ordered by yeast fitness: ≤ 0.5 for the first, ≤ 0.5 for the second.

G6A G17A C31A C33G G38A and G6A G18C A37C cannot be ordered by yeast fitness: ≤ 0.5 for the first, ≤ 0.5 for the second.

First: G6A G44A G51C C66U
Second: G6A G12A G41A A65U
The yeast fitness of the first is lower: ≤ 0.5 for the first, 0.547 for the second.

Compared with G6A G39A G41A A65G, G6A U8C G12C C29G C30U A45U C62U A69U is higher in yeast fitness: 0.613 for the first, 0.823 for the second.

Going from G6A U8C C62U to G6A U13G U35C A57C, the yeast fitness falls from 0.604 to ≤ 0.5.

First: G6A G17A U19G
Second: G6A U8C A14C C61U
The yeast fitness of the first is higher: 0.512 for the first, ≤ 0.5 for the second.

Going from G6A G41A C62U to G6A U13C C31U U32C G67C, the yeast fitness falls from 0.619 to ≤ 0.5.

G6A G10C A15U C61A and G6A G10C C34U G52C cannot be ordered by yeast fitness: ≤ 0.5 for the first, ≤ 0.5 for the second.

First: G6A G18C A37C C62A
Second: G6A U7A U26C C34G G63A
The yeast fitness of the first is higher: 0.604 for the first, ≤ 0.5 for the second.

First: G6A U8C C34G
Second: G6A G41C A43G C49U
The yeast fitness of the first is lower: ≤ 0.5 for the first, 0.745 for the second.

First: G6A G50U
Second: G6A G50C
The yeast fitness of the first is higher: 0.826 for the first, 0.629 for the second.

First: G6A G50A
Second: G6A U8C U19A C30A A45U G58C A69U
The yeast fitness of the first is higher: 0.841 for the first, ≤ 0.5 for the second.

Compared with G6A U8C U54C, G6A G23C C49G G50A U53G A57G is lower in yeast fitness: 0.552 for the first, ≤ 0.5 for the second.

Compared with G6A G25A A69U, G6A G44U C66U is lower in yeast fitness: 0.68 for the first, 0.601 for the second.

First: G6A G39A A65C
Second: G6A G38A G56A
The yeast fitness of the first is lower: 0.605 for the first, 0.679 for the second.

Compared with G6A G68C, G6A G18C C22G C33G is lower in yeast fitness: 0.754 for the first, ≤ 0.5 for the second.

G6A G10C A15U A70G and G6A U13C G23A A65C cannot be ordered by yeast fitness: ≤ 0.5 for the first, ≤ 0.5 for the second.

G6A G17C C31A A36U C55G G63A and G6A G18A A36C U47G cannot be ordered by yeast fitness: ≤ 0.5 for the first, ≤ 0.5 for the second.

Compared with G6A U13G U28G, G6A U16C C22U A37U C49A C62U is lower in yeast fitness: 0.511 for the first, ≤ 0.5 for the second.

Compared with G6A G41A G51C, G6A G10A is higher in yeast fitness: ≤ 0.5 for the first, 0.859 for the second.

Compared with G6A G50A U53G A69G, G6A G63A is higher in yeast fitness: ≤ 0.5 for the first, 0.883 for the second.

Compared with G6A G39C G44C C46U, G6A G12C U16A A21C G56A is higher in yeast fitness: ≤ 0.5 for the first, 0.536 for the second.

First: G6A G41A
Second: G6A U8C A15G A20U A45U U64C
The yeast fitness of the first is higher: 0.822 for the first, ≤ 0.5 for the second.

Compared with G6A U13A U16A C24G C33G C62G, G6A G18A is higher in yeast fitness: ≤ 0.5 for the first, 0.824 for the second.

Going from G6A G58A G68C to G6A U13G C62G, the yeast fitness falls from 0.649 to ≤ 0.5.

G6A G10C G63A and G6A U8A C11U cannot be ordered by yeast fitness: ≤ 0.5 for the first, ≤ 0.5 for the second.

Going from G6A G9C C11G G48C U59A to G6A G9U C11U A70C, the yeast fitness rises from ≤ 0.5 to 0.533.

G6A G9C U19C C24U U54C and G6A U13A A37C cannot be ordered by yeast fitness: ≤ 0.5 for the first, ≤ 0.5 for the second.

First: G6A U16C
Second: G6A U16A
The yeast fitness of the first is higher: 0.974 for the first, 0.769 for the second.

First: G6A U13C C22G C55G
Second: G6A U13A G17A G23C A45G
The yeast fitness of the first is lower: ≤ 0.5 for the first, 0.602 for the second.

G6A G12C C49G and G6A G9C G23A U26C A40U A42U cannot be ordered by yeast fitness: ≤ 0.5 for the first, ≤ 0.5 for the second.

G6A G12C U16C C31U G52C A70G gave a yeast fitness of 0.651.
